Experimental data reported in paper PMC6677133 (European journal of medicinal chemistry, 2019).
Residues, ends and D or L forms follow the SMILES beside them.

Columns and labels:
[1] = tested on: NL4–3 strain of HIV-1 (X4 strain); assay: Anti-HIV-1 entry assay, one-day culture, intracellular p24 antigen in PBMCs; format: cell-based; settings: unlinked control fragments alone; assay format not stated
CXCR4 = CXCR4 (Homo sapiens, UniProt P61073); assay: CXCR4 internalization assay, CHO-CXCR4-FLAG cells; format: cell-based; settings: 1h of treatment at 100 nM
CXCR4, sequence (P61073 whole entry): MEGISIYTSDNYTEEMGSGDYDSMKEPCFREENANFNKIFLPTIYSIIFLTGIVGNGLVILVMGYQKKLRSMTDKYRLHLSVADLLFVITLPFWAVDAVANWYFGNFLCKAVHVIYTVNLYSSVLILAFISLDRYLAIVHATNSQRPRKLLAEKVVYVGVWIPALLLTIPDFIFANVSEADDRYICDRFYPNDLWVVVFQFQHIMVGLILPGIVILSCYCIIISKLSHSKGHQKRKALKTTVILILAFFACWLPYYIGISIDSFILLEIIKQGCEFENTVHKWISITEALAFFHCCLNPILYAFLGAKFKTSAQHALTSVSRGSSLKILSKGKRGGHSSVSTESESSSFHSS
How it was run: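 CHO cells expressing N-terminally FLAG-tagged CXCR4 washed at 4°C in RPMI 1640 with 0.5% BSA. Seeded 3×10^5/well and exposed at 37°C to graded test compound, with SDF-1α as positive control. Surface receptor stained with anti-FLAG then FITC anti-mouse antibody, each 30 min at 4°C, and read at 485/528 nm. At least three independent experiments, mean ± SEM.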

Compound	antiviral activity [1]	CXCR4 internalization (CXCR4)
C[C@@H](O)[C@H](NC(=O)[C@H](CCCNC(=N)N)NC(=O)[C@@H]1CCCN1C(=O)[C@H](CC(N)=O)NC(=O)[C@H](CC(N)=O)NC(=O)[C@H](CC(N)=O)NC(=O)[C@@H](NC(=O)[C@H](CCCCN)NC(=O)[C@H](CCCNC(=N)N)NC(=O)[C@H](CCCCN)NC(=O)CCCCCN)[C@@H](C)O)C(=O)N[C@@H](CS)C(N)=O [AR6r] (HELM PEPTIDE1{[NCCCCCC(=O)[*:2]].K.R.K.T.N.N.N.P.R.T.C.[am]}$$$$V2.0)	did not show any antiviral activity	–
SDF-1α	–	43.87%
